# PREPL inhibitor – human PREPL enzyme inhibition | Q4J6C6 | recombinant PREPL, fluorescence polarization activity-based probe | inhibition, % at 5.96 µM | 320,000 tested, 0.68% active | AID 2751
# PAFAH1B2 FP inh – blocks human PAF acetylhydrolase 1b catalytic subunit 2. inhibition, % at 3.39 µM. 340,000 tested, 1.2% active. AID 492953. P68402. recombinant PAFAH1B2, FP-rhodamine activity probe, fluorescence polarization;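 active = inhibition above the mean of all tested compounds plus 3 SD, cut at about 24% in these data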
# Apaf-1 inh – inhibitors of human Apaf-1 apoptosome | reconstituted apoptosome caspase-3 activity, DEVD-Rh110 fluorescence | inhibition, % at 20 µM | 330,000 tested, 0.71% active; active = inhibition of at least 40% at 20 µM
#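 Medium: Hepes buffer, pH 7.5 / System: biochemical Apaf-1 apoptosome reconstitution / Measured by: Rh110 fluorescence, excitation 480 nm, emission 540 nm / Times: compound with Apaf-1, dATP, procaspase-3 30 min, then 50 min reaction, room temperature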
# pPAFAH inh – pPAFAH (human) enzyme inhibition; recombinant pPAFAH, FP-rhodamine probe fluorescence polarization; Q13093; inhibition, % at 3.39 µM; 330,000 tested, 1.5% active; AID 463082;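 active = inhibition above the mean inhibition across the screen plus 3 SD, cut at about 25% in these data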;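 note: inhibitors block binding of the rhodamine activity-based probe so polarization drops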
# Target sequence (Q13093 whole entry, looked up): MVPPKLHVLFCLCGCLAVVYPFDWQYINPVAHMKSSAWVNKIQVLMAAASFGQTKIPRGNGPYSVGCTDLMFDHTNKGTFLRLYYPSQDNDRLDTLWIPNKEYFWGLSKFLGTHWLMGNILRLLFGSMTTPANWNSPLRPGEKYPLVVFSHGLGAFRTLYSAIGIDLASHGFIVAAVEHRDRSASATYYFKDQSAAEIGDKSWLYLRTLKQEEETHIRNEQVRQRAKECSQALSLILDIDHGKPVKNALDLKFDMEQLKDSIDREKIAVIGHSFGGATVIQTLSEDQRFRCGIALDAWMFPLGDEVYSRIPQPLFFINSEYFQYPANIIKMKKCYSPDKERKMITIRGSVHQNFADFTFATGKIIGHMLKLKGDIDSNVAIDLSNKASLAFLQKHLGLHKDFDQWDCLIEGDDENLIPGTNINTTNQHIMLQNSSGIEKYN
# PAFAH1B3 inh – inhibitors of human PAFAH1B3. AID 492972. inhibition, % at 3.39 µM. 340,000 tested, 0.28% active. recombinant PAFAH1B3, FP-rhodamine probe, fluorescence polarization. Q15102;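 active = inhibition above the screen-wide average of all tested compounds plus 3 SD, cut at about 25% in these data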
# PAFAH2 inh – PAFAH2 (human) inhibition; Q99487; recombinant PAFAH2, FP-rhodamine activity probe, fluorescence polarization; inhibition, % at 3.39 µM; 340,000 tested, 0.99% active; AID 492956;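 active = inhibition above the mean over all tested compounds plus 3 SD, cut at about 30% in these data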;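 note: inhibitors block probe labeling of enzyme so polarization drops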
# PREPL confirm – human PREPL inhibition, confirmation; shares compounds with PREPL inhibitor; recombinant PREPL, fluorescence polarization activity probe; inhibition, % at 5.96 µM; 2,000 tested, 67% active; AID 2803
# Numbers stand for hits; . = inactive; / = not tested or not shown. Shown are actives, neighbours in structure and some others; about 3.5% of the full set was active somewhere. Cut-off read from the data, not from the text of the source, unless noted: active = inhibition above about 43%; inactive = the rest.
SMILES,PREPL inhibitor,PAFAH1B2 FP inh,Apaf-1 inh,pPAFAH inh,PAFAH1B3 inh,PAFAH2 inh,PREPL confirm
O=C1N[C@@H](Cc2c[nH]c3ccccc23)COC(=O)[C@@H](Cc2ccc(F)cc2)C/C=C\C[C@H]1CC(=O)N(CCO)Cc1ccccc1,62,.,.,28,.,.,53
CC(=O)Nc1ccc2c(O)cc(S(=O)(=O)O)cc2c1,/,.,/,/,.,.,/
CCOC(=O)N1CCN(c2nc3ccc(C(=O)c4ccccc4)cc3n3cnnc23)CC1,61,.,.,.,.,.,.
Nc1cc(N)cc(-c2nc3ccccc3o2)c1,55,.,.,.,.,.,.
COc1ccc2[nH]c(CN3CCN(CCC(C)C)C(CCO)C3)c(C)c2c1 (centres undefined),.,.,.,.,.,.,/
CC1(C)CN=c2s/c(=C\c3ccc(Cl)cc3)c(=O)n2C1,.,.,.,.,.,.,/
Clc1ccc2nc(-c3ccccn3)c(Nc3ccc4c(c3)OCO4)n2c1,67,.,/,27,.,.,54
CC(C)(C)[C@@H]1COC(=O)[C@@H](Cc2ccc(F)cc2)C/C=C\C[C@H](CC(=O)N(CCO)Cc2ccccc2)C(=O)N1,56,.,.,.,.,.,46
CC1=Nc2ccccc2/C1=C\c1sc(Nc2ccc(C)cc2)nc1O,52,.,.,28,.,.,46
Nc1nn(-c2ccccc2)c(N)c1N=Nc1ccccc1,50.6,.,.,.,.,.,54.9
COc1ccc(C(=O)c2coc3ccc(O)c(CN4CCCCC4)c23)cc1,57,.,.,.,.,.,59
C=CCn1c(SCC(=O)Nc2sccc2C(N)=O)nc2ccc(Cl)cc2c1=O,.,.,.,.,.,.,/
O=C(CSc1nnc(NC2CCCCC2)s1)Nc1ccc2c(c1)C(=O)c1ccccc1C2=O,.,.,.,.,.,.,/
CN(C)c1ccc(C(O)P(=O)(OCc2ccccc2)c2ccc(N(C)C)cc2)cc1 (centres undefined),51,/,.,.,/,/,53
[O-][n+]1onc2c1CCc1nnccc1-2,.,.,.,.,.,.,/
O=C(CCS(=O)(=O)c1ccccc1Cl)NCCC1=CCCCC1,.,.,.,.,.,.,/
COc1cccc(-c2ccc(SCC(=O)NC3CCCCC3)nn2)c1,44,.,.,.,.,.,.
CN(C)CCCNc1cc(C(C)(C)C)nc2c(-c3ccccc3)cnn12,67,.,.,.,.,.,61
C#CCOCCOCCOCCNc1nc(N2CCN(C(=O)CCCCCCCCCCNC(=O)[C@@H](CCC(=O)O)n3cc(CCCCCN)nn3)CC2)nc(N2CCN(C(=O)CCCCCCCCCCNC(=O)[C@H](CO)n3cc(CCCCCN)nn3)CC2)n1,46,.,54,.,.,.,.
CCOc1ccc(NC(=O)COC(=O)CNC(=O)c2ccc(-c3ccccc3)cc2)cc1,.,.,.,.,.,.,/
CC(C)=CCC/C(C)=C/CC/C(C)=C/COc1ccc2ccc(=O)oc2c1,.,.,.,.,.,.,/
Cc1nn(Cc2ccccc2)c(Cl)c1/C=C/C(=O)OC(C)C(=O)N1CCCC1 (centres undefined),.,.,.,.,.,.,/
CCOc1ccc(NCc2nc3ccccc3n2CCOc2ccccc2)cc1,45,.,/,.,.,.,45
Cn1c(N/N=C/c2c[nH]c3ccccc23)nc2ccccc21,53,.,.,.,.,.,65
COc1ccc(CCC2CCNCC2)cc1,.,.,.,.,.,.,/
SMILES,PREPL inhibitor,PAFAH1B2 FP inh,Apaf-1 inh,pPAFAH inh,PAFAH1B3 inh,PAFAH2 inh,PREPL confirm
CN(c1ccc(C(=O)NCc2ccccn2)cc1)S(=O)(=O)c1ccc(Cl)cc1,.,.,.,.,.,.,/
CCOC(=O)C1(CCOc2ccccc2)CCN(Cc2cc(OC)ccc2OC)CC1,50,.,.,.,.,.,.
Cc1noc(C)c1S(=O)(=O)N1CCCC(C(=O)NCCC2=CCCCC2)C1 (centres undefined),.,.,.,.,.,.,/
COc1ccc2cc1Oc1ccc(cc1)CC1c3c(cc(OC)c4c3Oc3cc5c(cc3O4)CCNC5C2)CCN1C (centres undefined),51,.,41,.,.,.,52
Cc1ccccc1Cn1c(=N)n(CC(O)c2ccco2)c2ccccc21 (centres undefined),45,.,.,.,.,.,.
CNc1oc(-c2ccc(C)cc2)nc1P(=O)(c1ccccc1)c1ccccc1,.,.,.,.,.,.,/
C=CCn1c(SCC(=O)O)nnc1-c1cccc(Cl)c1,.,.,.,.,.,.,/
CC12CCC(=O)N1C(C(=O)N1CCN(c3ccc([N+](=O)[O-])cc3)CC1)CS2 (centres undefined),47,.,.,.,.,.,.
O=C(NCc1ccccc1)C1CCCN(S(=O)(=O)c2ccc(F)cc2)C1 (centres undefined),.,.,.,.,.,.,/
COc1ccc(-c2[nH]ncc2N=Nc2cc(C)cc(C)c2)cc1,.,.,.,.,.,.,/
CN(C)c1ccc(NC(=O)c2cccc(C(=O)Nc3ccc(N(C)C)cc3)n2)cc1,72,.,.,26,.,.,70
CC(C)Nc1nnc(SCC(=O)Nc2ccc3c(c2)C(=O)c2ccccc2C3=O)s1,44,.,/,.,.,.,52
Oc1cccc(Nc2nc(O)c(/C=C3\C=Nc4ccccc43)s2)c1,53,.,.,28,.,.,52
O=C(COC(=O)Cc1ccc(Cl)cc1)NCc1ccco1,.,.,.,.,.,.,/
CC1CC(=O)c2c(cc3c(-c4c(O)cc(O)c5c(O)c6c(cc45)OC(C)CC6=O)c(O)cc(O)c3c2O)O1 (centres undefined),77.2,53.3,62.5,80.0,76.1,61.5,.
COc1ccc(Cn2c(SCc3ccccc3C)nc3cc(OC)c(OC)cc3c2=N)cc1,61.8,.,69.7,.,.,.,58.7
CCCCCCCCCCn1c2c(c(=N)c3c1CCC3)CCC2,44,.,74,.,.,.,44
